Rows were chosen to be rich in hits. Some 2.1% of all compounds tested hit in one or more screens of this group.
APJ antag = antagonists of human APJ apelin receptor; CHO-K1 APJ beta-arrestin complementation, luminescence; inhibition, % at 20 µM; 330,000 compounds, 0.32% hits; AID 2521;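 active means inhibition above about 40% at 20 µM, limit read from the data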;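 further: cells challenged with 10 nM apelin-13 agonist together with compound; plate controls were apelin-13 plus DMSO wells for no effect and DMSO wells lacking apelin-13 for full effect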
Target sequence (P35414 whole entry, looked up): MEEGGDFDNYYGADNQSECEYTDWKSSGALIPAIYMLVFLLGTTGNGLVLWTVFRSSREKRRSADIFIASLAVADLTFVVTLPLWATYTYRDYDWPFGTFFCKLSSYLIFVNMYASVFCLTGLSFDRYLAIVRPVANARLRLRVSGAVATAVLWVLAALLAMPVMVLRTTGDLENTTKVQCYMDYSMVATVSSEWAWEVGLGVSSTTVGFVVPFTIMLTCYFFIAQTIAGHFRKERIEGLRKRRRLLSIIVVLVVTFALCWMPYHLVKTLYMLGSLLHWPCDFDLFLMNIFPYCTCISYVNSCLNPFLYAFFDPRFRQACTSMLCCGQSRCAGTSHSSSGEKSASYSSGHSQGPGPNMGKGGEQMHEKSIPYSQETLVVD
HTR2A ag = agonists of mouse serotonin 5-HT2A receptor (HTR2A) | P35363 | CHO-K1 mHTR2A beta-arrestin complementation, luminescence; percent of 30 µM serotonin response | activation, % at 7.6 µM | 360,000 compounds, 0.66% hits | AID 624169;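 active means activation above a run cutoff, the mean activation of all tested compounds plus 3 SD, cut at about 14% in these data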;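 further: 0% = plate median of compound wells and 100% = 30 µM serotonin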
APJ ag = agonists of human APJ apelin receptor; P35414; CHO-K1 APJ PathHunter beta-arrestin, luminescence; 0% DMSO wells, 100% apelin; activation, % at 20 µM; 330,000 compounds, 0.11% hits; AID 2520;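 active means activation more than six SD over the plate average, tested at 20 µM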;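 further: 0% = DMSO alone and 100% = apelin-13 at 10 nM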
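Material: CHO-K1 APJ beta-arrestin complementation cell line; Input: cell density 1000 per well; Incubation: compound stimulation 90 min at 25 °C, detection 60 min; Signal: luminescence from split beta-galactosidase complementation, Galacton Star/Emerald II substrate; Controls: DMSO-only wells as negative, 10 nM Apelin-13 as positive control.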
CXCR6 block = CXCR6 (human) receptor inhibition; O00574; CHO-K1 PathHunter CXCR6 beta-arrestin, luminescence; inhibition, % at 20 µM; 360,000 compounds, 0.36% hits; AID 602244; in the data active means inhibition above about 34%, passing the limit was not always enough;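 further: antagonist mode with CXCL16 agonist at 10 nM final; 0% = 10 nM CXCL16 with DMSO and 100% = unstimulated wells without agonist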
Target sequence (O00574 whole entry, looked up): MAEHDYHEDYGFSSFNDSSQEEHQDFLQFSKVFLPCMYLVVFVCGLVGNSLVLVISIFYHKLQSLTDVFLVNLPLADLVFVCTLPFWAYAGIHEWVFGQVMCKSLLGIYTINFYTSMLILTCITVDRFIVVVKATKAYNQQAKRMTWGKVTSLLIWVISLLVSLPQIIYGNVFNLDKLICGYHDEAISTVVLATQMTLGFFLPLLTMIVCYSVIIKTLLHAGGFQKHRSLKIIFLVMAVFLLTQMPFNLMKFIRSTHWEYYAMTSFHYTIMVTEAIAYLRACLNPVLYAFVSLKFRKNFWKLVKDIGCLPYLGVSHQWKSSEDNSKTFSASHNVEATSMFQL
EBI2 block = EBI2 (human) antagonism; P32249; EBI2 beta-arrestin recruitment, luminescence, 7a,25-OHC stimulated; inhibition, % at 5 µM; 360,000 compounds, 0.81% hits; AID 651636; in the data active means inhibition above about 38%;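 further: enzyme fragment complementation signal reports receptor beta-arrestin coupling in cells; 0% = agonist plus DMSO wells and 100% = wells without agonist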
CCR6 antag = antagonists of human CCR6 receptor; CHO-K1 CCR6 PathHunter beta-arrestin, luminescence, CCL20-stimulated; inhibition, % at 20 µM; 340,000 compounds, 0.49% hits; AID 493098;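 active means compounds whose inhibition of the agonist-driven luminescence signal at 20 µM reaches about 50%, limit read from the data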;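 further: cells stimulated with CCL20 at 14 nM final; plate controls were DMSO with CCL20 for no effect and DMSO without agonist for full effect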
EBI2 antag conf = EBI2 (human) antagonism, single concentration confirmation; shares compounds with EBI2 block; 2,400 compounds, 29% hits; EBI2 beta-arrestin luminescence, 7a,25-OHC antagonism; inhibition, % at 5 µM; AID 651997;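 active means inhibition of at least 50%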
EBI2 agonist = activates EBI2, counter-screen for EBI2 antagonists; shares compounds with EBI2 block; EBI2-expressing cells, agonist mode, luminescence, 60 min; 0% vehicle, 100% 7α,25-dihydroxycholesterol control; activation, % at 5 µM; 2,400 tested, under 10 active; AID 652000;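 active means activation of at least 50%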
bGal cs = inhibits E. coli beta-galactosidase, counter-screen for EBI2 antagonists; inhibition, % at 5 µM; 2,400 compounds, 1% hits; AID 652176; shares compounds with EBI2 block; purified beta-galactosidase, luminescent Galacton Star, 15 min;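 active means replicate-average signal at least 3 plate SD below neutral wells, shown as high inhibition, flagging enzyme-inhibiting false positives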;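 further: 0% = DMSO wells with enzyme and 100% = wells lacking enzyme; higher means stronger loss of beta-gal luminescence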
Numbers without * were called inactive; x = no result shown.

SMILES	APJ antag	HTR2A ag	APJ ag	CXCR6 block	EBI2 block	CCR6 antag	EBI2 antag conf	EBI2 agonist	bGal cs
CCOC(=O)C1CCN(C(=O)COC(=O)c2ccccc2C(=O)c2ccc(Cl)cc2)CC1	10.8	-0.2	-0.3	5.5	-3.1	15.2	x	x	x
OC[C@@H]1CN(Cc2ccncc2)C[C@H](n2cnc3c(NCc4ccncc4)ncnc32)O1	x	5.6	x	-2.5	-12.7	x	x	x	x
Cc1cc(C)c2oc(C(=O)N3CCN(Cc4ccccc4)CC3)cc(=O)c2c1	12.9	8.2	-0.5	2.9	58.2*	10.2	31.6	-0.8	-10.3
Cc1ccc(C)c(N2CCN(C(=O)c3cc4sccc4n3C)CC2)c1	5.0	-10.9	-3.9	3.0	73.9*	2.0	33.6	-0.9	-9.2
CC(/C=C1\N=C(SCc2ccccc2)SC1=O)=C\c1ccccc1	10.8	2.1	0.1	3.8	-3.4	25.5	x	x	x
COc1ccc2c(c1)c(C(C)=O)c(C)n2CCc1ccccc1	17.0	6.4	-4.0	-8.7	1.8	19.8	x	x	x
CN(C(=O)Cc1c(C(=O)O)n(C)c2ccccc12)c1cccc(C(F)(F)F)c1	15.6	5.0	-3.9	-2.9	-13.3	7.1	x	x	x
Cc1nc2scc(-c3ccccc3)c2c(=O)n1N	-4.1	0.9	-1.4	3.5	-1.2	6.8	x	x	x
O=C(Nc1cccc(-c2nnc(-c3ccco3)o2)c1)C(c1ccccc1)c1ccccc1	2.2	3.2	-6.2	7.5	77.0*	11.5	43.4	1.8	4.5
CCOC(=O)C1=C[C@@H](CC)N(S(=O)(=O)c2ccc(C)cc2)[C@H]1c1cccs1	x	0.6	x	2.6	14.8	x	x	x	x
CC(=O)c1ccc(NC(=O)C2CCCNC2=O)cc1 (configuration not stated)	2.3	-3.2	-1.1	34.1	55.2*	-13.7	7.6	0.8	7.3
COc1ccc(-c2cc(C3CCN(c4ccc(C(C)=O)cc4[N+](=O)[O-])CC3)[nH]n2)cc1	6.9	1.1	0.3	13.5	8.9	18.2	x	x	x
COc1cc2nc(CN3CCN(S(=O)(=O)c4ccccc4C(F)(F)F)CC3)[nH]c(=O)c2cc1OC	16.1	3.4	3.9	-2.1	63.9*	9.2	22.5	0.8	-9.6
CCOC(=O)c1sc(NC(=O)/C=C/c2cnn(CC)c2C)c(C(=O)OCC)c1C	6.4	3.8	-3.9	10.3	40.3*	9.7	34.9	0.8	9.9
COc1ccccc1N1CCN(C2CCCN(C(=O)c3ccsc3)C2)CC1 (configuration not stated)	2.5	-11.1	-1.7	1.7	0.3	-4.6	x	x	x
CCC1CCCCN1C(=S)Nc1ccc(OC(F)F)cc1 (configuration not stated)	-4.4	2.0	-2.5	-5.3	54.6*	10.1	-0.4	0.2	2.0
CS(=O)(=O)N1CCN(C(=O)c2ccc(-c3ccccc3)cc2)CC1	10.1	-3.8	-4.0	-7.2	69.6*	7.5	30.0	1.9	5.7
Cc1ccc(-n2nnnc2-c2cnc3ccc(Cl)cc3c2-c2ccccc2)cc1	-3.5	-0.6	-4.6	3.9	14.7	13.7	x	x	x
CCCOc1ccc(C(=O)N2CCN(c3ccc(NC(=O)CC)cc3Cl)CC2)cc1	0.2	4.3	1.1	-6.1	70.1*	-1.7	59.5*	-0.1	3.0
CCOc1cc(N2CCOCC2)c(OCC)cc1NC(=O)COC(=O)c1cccc2ccccc12	3.6	-1.5	2.0	6.7	55.1*	-2.6	42.5	-0.2	-22.3
Cc1ccc(C(C)C)c(OCC(=O)N2CCOCC2)c1	-14.0	-1.2	-2.3	9.2	-2.5	3.6	x	x	x
COc1ccc(-n2c(Cc3cccn3C)nnc2SCC(=O)Nc2ccccc2C)cc1	12.5	5.3	-3.0	10.3	55.2*	15.9	22.7	-1.1	-6.0
Cc1ccccc1NC(=O)c1cc(C(=O)c2cc(Cl)ccc2O)cn(-c2ccccc2C)c1=O	-29.7	0.7	2.5	-14.9	8.5	15.0	x	x	x
N#Cc1ccc(OCC(=O)N2CCN(C(=O)c3ccco3)CC2)cc1	-3.2	2.3	1.1	2.0	0.0	8.0	x	x	x
CC(=O)OCCNc1cc(SC(C)C)c2nonc2c1[N+](=O)[O-]	5.0	3.0	-3.3	10.1	9.4	18.0	x	x	x
SMILES	APJ antag	HTR2A ag	APJ ag	CXCR6 block	EBI2 block	CCR6 antag	EBI2 antag conf	EBI2 agonist	bGal cs
O=c1[nH]c(CN2CCN(S(=O)(=O)c3ccccc3C(F)(F)F)CC2)nc2sc3c(c12)CCCC3	10.6	3.8	-1.4	-3.7	58.5*	-0.2	31.1	-0.4	-11.3
COc1cc(-c2nc3ccc(C)cn3c2NCc2ccccc2)ccc1-c1cccc(Cl)c1	19.7	-3.9	-3.2	8.4	80.0*	13.9	66.5*	1.1	-5.1
CN1C(=O)C(O)(CC(=O)c2ccccn2)c2cc(Br)ccc21 (configuration not stated)	24.4	-4.4	-2.3	8.9	36.0*	37.6	28.5	-2.2	-8.3
O=C(NC(=S)Nc1cc(C(F)(F)F)ccc1N1CCOCC1)c1sc2ccccc2c1Cl	24.6	2.6	-3.2	34.5	23.1	37.8	x	x	x
CCCCc1ccc(NC(=O)CN(C)CC(=O)Nc2ccccc2Cl)cc1	-1.2	-1.5	0.0	-6.1	2.1	-8.0	x	x	x
FC(F)(F)c1cnc(N2CCC(=NOCc3ccc(Cl)cc3)CC2)c(Cl)c1	11.9	2.1	-0.4	5.8	53.8*	29.8	6.7	-0.2	8.3
Cc1ccc(CNC(=O)C2CCN(S(=O)(=O)c3cccc4nonc34)CC2)cc1	4.0	-3.2	-2.6	5.3	48.6*	17.0	23.8	-0.1	6.8
O=C(Nc1cc([N+](=O)[O-])ccc1N1CCOCC1)c1ccco1	2.8	-2.2	-2.1	6.6	5.6	6.7	x	x	x
COc1ccccc1N1CCN(C(=O)c2cc(-c3ccc(C)cc3)on2)CC1	6.5	2.4	-6.3	-0.4	63.7*	2.7	44.0	-0.1	0.8
S=c1[nH]nc(-c2cc(-c3ccccc3)n[nH]2)n1/N=C/c1c(Cl)cccc1Cl	-6.1	4.2	-0.7	4.8	44.2*	12.5	65.1*	-0.8	-0.1
COc1ccc(OCC(=O)Nc2ccc(N3CCOCC3)cc2)cc1	11.7	0.4	4.2	6.7	84.1*	-0.2	78.8*	-1.2	-6.2
